Data on 15 compounds can be found in ChEMBL document CHEMBL2396544, “1,4-Diaryl-substituted triazoles as cyclooxygenase-2 inhibitors: Synthesis, biological evaluation and molecular modeling studies” (Bioorg Med Chem, 2013).

Each structure is given as a SMILES string. pIC50: −log10 of the molar value.

The nature of assay [1]: Selectivity index, ratio of IC50 for ovine COX1 to IC50 for human recombinant COX2. An outline of the steps:
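Ovine COX-1 and human recombinant COX-2 tested in parallel with a fluorescent COX inhibitor screening kit. […] The index is the COX-1 IC50 divided by the COX-2 IC50.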

Assay [2] concerns the target T1, Prostaglandin G/H synthase 1 (Ovis aries, UniProt P05979).
T1 sequence (P05979 whole entry): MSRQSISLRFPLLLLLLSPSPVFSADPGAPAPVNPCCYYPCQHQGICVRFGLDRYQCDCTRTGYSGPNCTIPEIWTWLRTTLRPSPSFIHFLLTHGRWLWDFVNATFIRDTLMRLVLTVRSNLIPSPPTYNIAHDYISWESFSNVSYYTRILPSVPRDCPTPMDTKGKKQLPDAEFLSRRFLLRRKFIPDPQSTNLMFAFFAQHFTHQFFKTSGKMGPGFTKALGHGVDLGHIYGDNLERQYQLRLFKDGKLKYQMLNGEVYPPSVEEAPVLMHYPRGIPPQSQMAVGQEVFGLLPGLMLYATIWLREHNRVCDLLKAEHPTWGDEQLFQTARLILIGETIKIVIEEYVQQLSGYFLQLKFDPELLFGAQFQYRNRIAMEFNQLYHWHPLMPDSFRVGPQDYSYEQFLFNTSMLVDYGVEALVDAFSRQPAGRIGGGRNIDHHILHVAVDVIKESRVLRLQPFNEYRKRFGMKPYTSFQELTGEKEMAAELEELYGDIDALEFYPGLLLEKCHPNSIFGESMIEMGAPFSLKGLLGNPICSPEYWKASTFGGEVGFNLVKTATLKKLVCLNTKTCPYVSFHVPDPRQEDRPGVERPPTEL
Briefly: Inhibition of ovine COX1 by fluorescence assay. In a few lines:
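Ovine COX-1 tested in vitro with a fluorescent COX-1/COX-2 inhibitor screening kit. Each value is the mean of three determinations, with deviation from the mean under 10%.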

The target in assay [3] is T2, Prostaglandin G/H synthase 2 (Homo sapiens, UniProt P35354).
T2 sequence (P35354 whole entry): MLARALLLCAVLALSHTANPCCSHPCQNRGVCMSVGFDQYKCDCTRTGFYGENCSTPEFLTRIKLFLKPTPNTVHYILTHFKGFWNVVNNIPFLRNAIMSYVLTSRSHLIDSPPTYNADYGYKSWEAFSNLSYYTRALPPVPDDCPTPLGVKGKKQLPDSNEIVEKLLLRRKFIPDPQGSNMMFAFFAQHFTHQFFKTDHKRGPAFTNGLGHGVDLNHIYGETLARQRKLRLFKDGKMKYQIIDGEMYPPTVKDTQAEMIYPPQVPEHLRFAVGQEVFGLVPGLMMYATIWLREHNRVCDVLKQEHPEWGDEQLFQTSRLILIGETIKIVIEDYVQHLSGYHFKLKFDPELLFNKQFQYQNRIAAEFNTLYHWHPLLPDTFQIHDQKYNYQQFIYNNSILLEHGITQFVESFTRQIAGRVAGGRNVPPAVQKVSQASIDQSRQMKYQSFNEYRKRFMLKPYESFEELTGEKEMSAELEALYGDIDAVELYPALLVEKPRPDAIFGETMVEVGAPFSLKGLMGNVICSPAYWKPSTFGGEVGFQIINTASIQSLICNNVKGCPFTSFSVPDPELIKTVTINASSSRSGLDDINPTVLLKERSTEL
The assay is described as follows: Inhibition of human recombinant COX2 by fluorescence assay.

Usually pIC50 stands for the negative decadic logarithm of the IC50, by convention in mol/L. With `NS(=O)(=O)c1ccc(-n2cc(-c3ccccc3)nn2)cc1`, the Ratio IC50 in assay [1] was over 77. The results for the pIC50 in assay [2] and in assay [3] were under 4.00 and 5.89, respectively.

Turning to `COc1ccc(-c2cn(CCc3ccc(S(N)(=O)=O)cc3)nn2)cc1`, the Ratio IC50 in assay [1] is over 3.7. Also, the values for the pIC50 in assay [2] and in assay [3] were under 4.00 and 4.57, respectively.

Take `NS(=O)(=O)c1ccc(CCn2cc(-c3ccc(Cl)cc3)nn2)cc1`: in assay [1], the Ratio IC50 is over 588. In addition, the negative-log IC50 (pIC50) is under 4.00 in assay [2] and 6.77 in assay [3].

For `Cc1ccc(-c2cn(-c3ccc(S(N)(=O)=O)cc3)nn2)cc1`, the Ratio IC50 in assay [1] stood at 4.6. Moreover, the pIC50 in assay [2] was 4.19; in assay [3], 4.85.

For the compound `COc1ccc(-c2cn(Cc3ccc(S(N)(=O)=O)cc3)nn2)cc1`, the Ratio IC50 in assay [1] was over 7.7. For the same compound, the pIC50 in assay [2] was under 4.00; in assay [3], 4.89.

For the compound `NS(=O)(=O)c1ccc(CCn2cc(-c3ccccc3)nn2)cc1`, the Ratio IC50 in assay [1] was over 91. Also, the pIC50 in assay [2] is under 4.00; in assay [3] it was 5.96.

As to `NS(=O)(=O)c1ccc(Cn2cc(-c3ccc(F)cc3)nn2)cc1`, the Ratio IC50 in assay [1] turned out to be 13.3. Moreover, the negative logarithm of the IC50 (pIC50) in assay [2] is 4.70; in assay [3], 5.82.

Take `COc1ccc(-c2cn(-c3ccc(S(N)(=O)=O)cc3)nn2)cc1`: in assay [1], the Ratio IC50 is over 9.1. The negative-log IC50 (pIC50) in assay [2] is under 4.00; in assay [3], 4.96.

In the case of `NS(=O)(=O)c1ccc(-n2cc(-c3ccc(F)cc3)nn2)cc1`, the Ratio IC50 in assay [1] is over 7.4. For the same compound, the negative-log IC50 (pIC50) was under 4.00 in assay [2] and 4.87 in assay [3].

Regarding `NS(=O)(=O)c1ccc(Cn2cc(-c3ccccc3)nn2)cc1`, the Ratio IC50 in assay [1] worked out at 6. Further, the pIC50 in assay [2] was 4.41; in assay [3], 5.19.

`NS(=O)(=O)c1ccc(CCn2cc(-c3ccc(F)cc3)nn2)cc1`: the Ratio IC50 in assay [1] was over 100. Besides, the pIC50 in assay [2] was under 4.00; in assay [3] it was 6.00.

Consider `NS(=O)(=O)c1ccc(-n2cc(-c3ccc(Cl)cc3)nn2)cc1`, for which the Ratio IC50 in assay [1] was 16.1. For the same compound, the pIC50 in assay [2] was 4.68; in assay [3], 5.89.

For the compound `Cc1ccc(-c2cn(Cc3ccc(S(N)(=O)=O)cc3)nn2)cc1`, the Ratio IC50 in assay [1] was over 83. For the same compound, the negative-log IC50 (pIC50) in assay [2] was under 4.00; in assay [3] it was 5.92.

Regarding `NS(=O)(=O)c1ccc(Cn2cc(-c3ccc(Cl)cc3)nn2)cc1`, the Ratio IC50 in assay [1] was over 3.6. The figures for the pIC50 in assay [2] and in assay [3] were under 4.00 and 4.55, respectively.

For `Cc1ccc(-c2cn(CCc3ccc(S(N)(=O)=O)cc3)nn2)cc1`, in assay [1], the Ratio IC50 was over 29. For the same compound, the pIC50 is under 4.00 in assay [2] and 5.47 in assay [3].
